In PMC7954469 (European journal of medicinal chemistry, 2021):
Like-named read-outs stand apart in the source and are kept apart here. Where a SMILES comes first, the peptide text is derived from it. [ ]: non-standard residue; d: D form. The star is where a group is joined. Cbz = O=C(OCc1ccccc1)*

Legend:
T532C-yeast Cdc48 = T532C-yeast Cdc48 (Saccharomyces cerevisiae, UniProt P25694, T532C); test: ATPase activity assay, T532C-yeast Cdc48; assay type: biochemical
p97 [1] = molecular target: T1, p97 (Homo sapiens, UniProt P55072); test: p97 ATPase activity assay; assay type: biochemical
T1 sequence (P55072 whole entry): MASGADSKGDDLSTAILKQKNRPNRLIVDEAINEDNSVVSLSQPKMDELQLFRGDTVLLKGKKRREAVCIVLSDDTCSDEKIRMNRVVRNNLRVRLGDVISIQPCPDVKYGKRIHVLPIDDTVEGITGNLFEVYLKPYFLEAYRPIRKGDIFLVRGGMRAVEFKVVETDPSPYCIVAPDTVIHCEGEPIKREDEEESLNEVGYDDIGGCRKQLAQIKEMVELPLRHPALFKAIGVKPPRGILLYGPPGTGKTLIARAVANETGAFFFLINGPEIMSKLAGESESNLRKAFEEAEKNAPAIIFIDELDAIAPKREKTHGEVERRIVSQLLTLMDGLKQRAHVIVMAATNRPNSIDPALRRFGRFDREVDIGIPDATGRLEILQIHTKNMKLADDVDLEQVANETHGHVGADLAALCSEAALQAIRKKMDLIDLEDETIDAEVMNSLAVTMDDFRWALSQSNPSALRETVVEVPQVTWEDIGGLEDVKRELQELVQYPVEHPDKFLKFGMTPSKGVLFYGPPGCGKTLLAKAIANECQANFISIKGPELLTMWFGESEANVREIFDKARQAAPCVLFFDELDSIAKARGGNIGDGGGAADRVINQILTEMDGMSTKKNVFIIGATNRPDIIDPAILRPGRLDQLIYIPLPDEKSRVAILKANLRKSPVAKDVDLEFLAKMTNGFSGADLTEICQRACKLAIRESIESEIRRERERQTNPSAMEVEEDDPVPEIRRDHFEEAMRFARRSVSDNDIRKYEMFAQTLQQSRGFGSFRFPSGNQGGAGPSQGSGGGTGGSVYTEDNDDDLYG

Ub^G76V-GFP [2] = test: Washout; assay type: cell-based, human; conditions: cycloheximide, additional 17 h
p97 [3] = molecular target: T1, p97; conditions: read-out: Apparent IC50 p97; ATPase activity; adapted from reference; cited from earlier work
Ub^G76V-GFP [4] = conditions: read-out: Apparent IC50 Ub^G76V-GFP; adapted from reference; cited from earlier work
ODD-Luc = conditions: read-out: Apparent IC50 ODD-Luc; adapted from reference; cited from earlier work
C522A-p97 = C522A-p97 (Homo sapiens, UniProt P55072, C522A); conditions: cited from earlier work
C522A-p97, sequence (P55072 whole entry C522A): as the sequence (P55072 whole entry) above, with C522A counted along it

Syk = conditions: cited from earlier work
Yeast Cdc48 = Yeast Cdc48 (Saccharomyces cerevisiae, UniProt P25694); test: ATPase activity assay, yeast Cdc48; assay type: biochemical
Yeast Cdc48, sequence (P25694 whole entry): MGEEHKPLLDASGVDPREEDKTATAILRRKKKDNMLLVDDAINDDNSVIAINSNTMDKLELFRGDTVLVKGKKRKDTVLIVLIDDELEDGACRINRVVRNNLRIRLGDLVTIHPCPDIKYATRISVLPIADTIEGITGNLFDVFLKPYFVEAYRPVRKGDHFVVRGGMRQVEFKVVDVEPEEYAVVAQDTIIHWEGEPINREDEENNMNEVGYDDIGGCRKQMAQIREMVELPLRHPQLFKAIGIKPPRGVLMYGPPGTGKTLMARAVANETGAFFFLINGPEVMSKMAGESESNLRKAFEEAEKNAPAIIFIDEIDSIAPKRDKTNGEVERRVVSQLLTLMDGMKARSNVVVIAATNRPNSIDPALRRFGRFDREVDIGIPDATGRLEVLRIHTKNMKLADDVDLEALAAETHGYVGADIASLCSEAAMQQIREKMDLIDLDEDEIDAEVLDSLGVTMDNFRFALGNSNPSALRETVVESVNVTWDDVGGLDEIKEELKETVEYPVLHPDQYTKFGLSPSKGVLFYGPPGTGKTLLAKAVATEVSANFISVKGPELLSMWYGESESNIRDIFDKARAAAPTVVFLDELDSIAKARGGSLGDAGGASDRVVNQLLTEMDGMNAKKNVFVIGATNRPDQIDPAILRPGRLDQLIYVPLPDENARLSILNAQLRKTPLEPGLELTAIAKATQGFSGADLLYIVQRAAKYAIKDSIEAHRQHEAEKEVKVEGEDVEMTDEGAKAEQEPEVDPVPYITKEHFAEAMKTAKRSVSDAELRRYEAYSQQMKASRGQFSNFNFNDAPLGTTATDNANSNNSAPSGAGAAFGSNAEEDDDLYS

Hamster NSF = Hamster NSF (Cricetulus griseus, UniProt P18708); test: ATPase activity assay, NSF; assay type: biochemical
Hamster NSF, sequence (P18708 whole entry): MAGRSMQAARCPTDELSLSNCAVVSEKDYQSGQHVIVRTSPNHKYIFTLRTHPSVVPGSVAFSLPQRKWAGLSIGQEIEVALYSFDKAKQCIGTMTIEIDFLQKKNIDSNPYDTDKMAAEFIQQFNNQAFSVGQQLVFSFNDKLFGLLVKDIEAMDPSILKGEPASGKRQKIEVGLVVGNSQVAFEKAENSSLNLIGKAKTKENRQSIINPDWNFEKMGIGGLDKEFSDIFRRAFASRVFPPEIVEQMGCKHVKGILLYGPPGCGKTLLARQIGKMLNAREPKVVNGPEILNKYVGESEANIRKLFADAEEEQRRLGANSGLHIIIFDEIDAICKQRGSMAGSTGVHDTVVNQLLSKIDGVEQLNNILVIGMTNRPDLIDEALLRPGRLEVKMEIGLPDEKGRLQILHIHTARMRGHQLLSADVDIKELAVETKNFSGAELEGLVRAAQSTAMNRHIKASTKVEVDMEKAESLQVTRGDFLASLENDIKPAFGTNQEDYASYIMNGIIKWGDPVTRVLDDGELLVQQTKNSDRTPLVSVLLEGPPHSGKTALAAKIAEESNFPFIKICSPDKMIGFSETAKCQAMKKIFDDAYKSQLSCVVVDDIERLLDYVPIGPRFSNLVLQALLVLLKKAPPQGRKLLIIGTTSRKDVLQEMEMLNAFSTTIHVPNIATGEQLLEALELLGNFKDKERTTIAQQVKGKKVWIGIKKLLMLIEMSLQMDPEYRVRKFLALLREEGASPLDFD

Human 26S proteasome = Human 26S proteasome (Homo sapiens, UniProt P28074); test: Human 26S proteasome activity assay; assay type: biochemical; conditions: 5, 25, or 50 μM; affinity-purified 26S proteasome from Hek293 cells; listed as PPA
In short: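 26S proteasome was affinity-purified from HEK293 cells stably expressing tagged Rpn11. Suc-LLVY-AMC (60 μM) then started the reaction. Fluorescence was read every 3 min for 30 min, in sextuplicate.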

[5] = tested on: CB-5083 resistant HCT116 cell line harboring D649A, T688A p97 mutant (CB-R); test: Anti-proliferative assay, CB-5083 resistant HCT116; assay type: cell-based, human; conditions: compared with parental HCT116; listed as PPA
[6] = tested on: NMS-873 resistant HCT116 cell line harboring A530T p97 mutant (NMS-R); test: Anti-proliferative assay, NMS-873 resistant HCT116; assay type: cell-based, human; conditions: compared with parental HCT116; listed as PPA
In short: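 Cells were grown in RPMI1640 or DMEM with 5% FBS and 1% penicillin-streptomycin. Seeding was 750 or 3000 cells/well, set from each line's luminescence–cell-number standard curve. After 24 h, cells got test compound (eight three-fold dilutions) for 48 h at 37 °C, 5% CO2. Viability was read by CellTiter-Glo luminescence. IC50 came from % growth versus DMSO control. Data are mean ± SEM of four replicate experiments.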

TCRα-GFP = test: TCRα-GFP; assay type: cell-based, human; conditions: 10 μM, 60 min or 120 min, cycloheximide, HEK293 cells
In short: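 HEK293 cells stably expressing TCRα-GFP were pretreated 1 h with 4 μM MG132, then washed. They were then incubated with 50 μM cycloheximide plus 10 μM test compound, or MG132 as control, for 60 or 120 min before harvest. Lysates were immunoblotted with anti-GFP, with anti-p97 as loading control, and detected by ECL.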

p97 [7] = conditions: cited from earlier work
C522A mutant = conditions: cited from earlier work
cancer cell lines = conditions: cited from earlier work

T532C-yeast Cdc48, sequence (P25694 whole entry T532C): as the sequence (P25694 whole entry) above, with T532C counted along it

With CC(C)(C)n1nc(-c2ccc3ccccc3c2)c2c(N)ncnc21 [Compound 21, 2-Naphthyl pyrazolopyrimidine] the IC50 (T532C-yeast Cdc48) was greater than 100 µM.

With O=C(O)/C=C/c1ccc2c(c1)OCO2 [Compound 7] the “Activity in ATPase and Ub^G76V-GFP turnover assays (in words)” value (p97 [1]; summary of Tables 2 and 3) was “complete loss of activity”.

In the case of CC(C)C[C@@H](C=O)NC(=O)[C@@H](CC(C)C)NC(=O)[C@H](CC(C)C)NC(=O)OCc1ccccc1 [MG132] (Cbz-Leu-[dL]-Leu-aldehyde), the “Reversibility: Ub^G76V-GFP degradation after washout (in words)” value (Ub^G76V-GFP [2]) is reported as “degraded after washing out”.

In the case of “3,4-methylenedioxy-β-nitrostyrene [Compound 2]”, the IC50 (p97 [3]) is given as 1700 ± 500 nM, the IC50 (Ub^G76V-GFP [4]) is given as 1600 ± 400 nM and the IC50 (ODD-Luc) is given as 3.9 ± 1 µM. For the same compound, the “Activity towards the C522A mutant (in words)” value (C522A-p97) was “poor activity” and the “IC50 Syk (in words)” value (Syk) was “submicromolar”.

With C=CC(=O)Nc1ncnc2c1c(-c1ccccc1)nn2C(C)(C)C [Compound 18, N-(1-(tert-butyl)-3-phenyl-1H-pyrazolo[3,4-d]pyrimidin-4-yl)acrylamide] the “Selectivity on wild-type vs. Cys522-mutated p97” value (p97 [1]) was “up to 100 fold”, the IC50 (Yeast Cdc48) was 300 µM and the IC50 (Hamster NSF) was 100 µM. The “NSF less sensitive than p97” value (Hamster NSF) was “more than 100 fold”, the “Inhibition of hydrolysis of LLVY-AMC by 26S proteasome (in words)” value (Human 26S proteasome) was “did not inhibit” and the “Anti-proliferative activity in CB-R HCT116 (in words)” value [5] was “can inhibit growth”. The “Anti-proliferative activity in NMS-R HCT116 (in words)” value [6] was “can inhibit growth”, the “Reversibility: Ub^G76V-GFP degradation after washout (in words)” value (Ub^G76V-GFP [2]) was “irreversibly block degradation” and the “Degradation of ERAD substrate TCRα-GFP (in words)” value (TCRα-GFP) was “block degradation”.

In the case of Oxaspirol B, the IC50 (p97 [7]) is listed as 31.2 ± 3 µM.

In the case of CC1CCCC=CC(=O)c2c(O)cc(O)cc2CC(=O)O1 (stereo not shown) [Δ(10,11)-Dehydrocurvularin], the IC50 (p97 [7]; covalent bond with Cys522) is listed as 15.3 ± 9.9 µM.

For c1ccc(CNc2nc(N3CCOc4ccccc43)nc3c2CCCC3)cc1 [ML241], the IC50 (p97 [7]) is listed as roughly 0.1 µM.

In the case of COc1cccc2c(NCc3ccccc3)nc(-n3c(N)nc4ccccc43)nc12 [ML240], the IC50 (p97 [7]) is listed as roughly 0.1 µM.

In the case of CC(C)N1CCN(CCNC2CCN(c3cccc(-c4cc5cc(F)ccc5[nH]4)c3)CC2)CC1 [UPCDC30245], the IC50 (p97 [7]; allosteric p97 inhibitor) is listed as 0.027 µM.

CC(C)(C)n1nc(-c2ccccc2)c2c(N)ncnc21 [Compound 17, 4-amino-1-tert-butyl-3-phenyl pyrazolo[3,4-d]pyrimidine] showed an IC50 (T532C-yeast Cdc48) greater than 100 µM.

For O=C(/C=C1\Nc2ccccc2C(=O)N2CCC[C@@H]12)/C=C/c1c[nH]c2ccc(I)cc12 [5’-I-Fuligocandin B], the IC50 (p97 [7]) is given as 7 µM.

For Cc1ccc(-c2c(C(=O)CF)n(CCCO)c3ncnc(N)c23)cc1 [Compound 5], the “Less active than compound 4” value (p97 [1]; in vitro and cell-based p97 assays, summary of Table 1) was 10 fold.

For CC(=O)OCC1=C(C)C[C@H]([C@@H](C)[C@H]2CC[C@H]3[C@@H]4C[C@H]5O[C@]56[C@@H](O)C=CC(=O)[C@]6(C)[C@H]4CC[C@]23C)OC1=O [Withaferin A 27-Acetate], the IC50 (p97 [7]; wild-type p97) is given as 21 µM, the “Inhibition against the C522A mutant (in words)” value (C522A mutant) is given as “didn’t show inhibition” and the “Anti-proliferative effects at lower concentration than p97 IC50” value (cancer cell lines) is given as 10 fold.
